Results taken from ChEMBL document CHEMBL1124367, “Design, synthesis, and testing of potential antisickling agents. 7. Ethacrynic acid analogues” (J Med Chem, 1989).

Legend:
[1] = (§1) Solubility ratio of the sickle cell haemoglobin with compound to sickle cell haemoglobin with out compound at 9 mM; assay type: ADME; conditions: 9000 µM
How it was run: (§2)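 HbS purified from red cells by DEAE-Sephacel chromatography and held in 150 mM phosphate, pH 7.4. Compound was added as its sodium salt in 0.15 M phosphate, pH 7.4, and incubated with HbS overnight at 4°C. Samples were sealed in EPR tubes and spun at 150000 g for 2.5 h at 35°C.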

[2] = Solubility ratio of the sickle cell haemoglobin with compound to sickle cell haemoglobin with out compound at 3 mM; assay type: ADME; conditions: 3000 µM; how it was run: as §2
[3] = Solubility ratio of the sickle cell haemoglobin with compound to sickle cell haemoglobin with out compound at 7 mM; assay type: ADME; conditions: 7000 µM; how it was run: as §2
[4] = Solubility ratio for sickle cell haemoglobin in presence and absence of compound; assay type: ADME; how it was run: as §2
[5] = as §1; assay type: ADME; conditions: 9000 µM; remark: listed apart in the source
How it was run: as §2, with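 “4°C. Sodium dithionite was then added (final 58.88 mM, final HbS about 24 g%).” for “4°C.”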

Canis familiaris [6] = assay: Diuretic activity of compound measured in dog urine after intravenous administration of 5 mg/kg
[7] = Solubility ratio of the sickle cell haemoglobin with compound to sickle cell haemoglobin with out compound at 10 mM; assay type: ADME; conditions: 10000 µM
How it was run: as §2, with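 “4°C. Sodium dithionite was then added (final 58.88 mM, final HbS about 24 g%).” for “4°C.”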

Canis familiaris [8] = assay: Diuretic activity of compound measured in dog urine after intravenous injection of 5 mg/kg; assay type: functional, Canis lupus familiaris
[9] = Solubility ratio of the sickel cell haemoglobin with compound to sickle cell haemoglobin with out compound at 3 mM; assay type: ADME; conditions: 3000 µM
How it was run: as §2, with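 “4°C. Sodium dithionite was then added (final 58.88 mM, final HbS about 24 g%).” for “4°C.”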

[10] = Solubility ratio of the sickell cell haemoglobin with compound to sickle cell haemoglobin with out compound at 5 mM; assay type: ADME; conditions: 5000 µM
How it was run: as §2, with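 “4°C. Sodium dithionite was then added (final 58.88 mM, final HbS about 24 g%).” for “4°C.”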

[11] = Solubility ratio of the sickell cell haemoglobin with compound to sickle cell haemoglobin with out compound at 7 mM; assay type: ADME; conditions: 7000 µM
How it was run: as §2, with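 “4°C. Sodium dithionite was then added (final 58.88 mM, final HbS about 24 g%).” for “4°C.”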

[12] = Solubility ratio of the sickell cell haemoglobin with compound to sickle cell haemoglobin with out compound at 9 mM; assay type: ADME; conditions: 9000 µM
How it was run: as §2, with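 “4°C. Sodium dithionite was then added (final 58.88 mM, final HbS about 24 g%).” for “4°C.”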

[13] = Solubility ratio of the sickle cell haemoglobin with compound to sickell cell haemoglobin with out compound at 10 mM; assay type: ADME; conditions: 10000 µM
How it was run: as §2, with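 “4°C. Sodium dithionite was then added (final 58.88 mM, final HbS about 24 g%).” for “4°C.”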

[14] = Solubility ratio of the sickle cell haemoglobin with compound to sickell cell haemoglobin with out compound at 5 mM; assay type: ADME; conditions: 5000 µM
How it was run: as §2, with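 “4°C. Sodium dithionite was then added (final 58.88 mM, final HbS about 24 g%).” for “4°C.”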

[15] = Solubility ratio of the sickle cell haemoglobin with compound to sickle cell haemoglobin without compound at 5 mM; assay type: ADME; conditions: 5000 µM
How it was run: as §2, with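 “4°C. Sodium dithionite was then added (final 58.88 mM, final HbS about 24 g%).” for “4°C.”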

Solubility ratio [1]	Solubility ratio [2]	Solubility ratio [3]	Solubility ratio [4]	Structure (SMILES)	Diuretic activity (Canis familiaris [8])	other results
1.202	1.08	1.147	1.127	C=C(CC)C(=O)c1ccc(OC2(C(=O)O)CCC2)c(Cl)c1Cl		
1.143	1.057	1.099	1.085	C=C(CCC)C(=O)c1ccc(OC2(C(=O)O)CCC2)c(Cl)c1Cl		
	1.052	1.106	1.1	CC/C(=C/c1ccc(C(=O)O)cc1Cl)[N+](=O)[O-]		Solubility ratio [5]: 1.15
			1.076	O=C(c1cccs1)c1cc2c(c(Cl)c1Cl)OC(C(=O)O)C2 (stereo unspecified)		Diuretic activity (Canis familiaris [6]): 0; Solubility ratio [7]: 1.08
1.039			1.059	CCC1=C(c2ccc(OCCCC(=O)O)c(Cl)c2Cl)OC(CC)(C(=O)c2ccc(OCCCC(=O)O)c(Cl)c2Cl)CC1 (stereo unspecified)		
1.129	1.048	1.103	1.08	C=C(CC)C(=O)c1c(Cl)cc(Cl)cc1OCC(=O)O		
1.149	1.082	1.155	1.115	C=C(CCC)C(=O)c1ccc(OCCCC(=O)O)c(Cl)c1Cl		
			0.966	CC(C)C(Br)C(=O)c1ccc(OCC(=O)O)c(Cl)c1Cl (stereo unspecified)	3	Solubility ratio [7]: 0.983
1.309	1.107	1.287	1.224	C=C(CC)C(=O)c1ccc(OCCCC(=O)NCC(=O)O)c(Cl)c1Cl		
1.207	1.085	1.159	1.128	CC/C(=C/c1ccc(OCC(=O)O)c(OC)c1)[N+](=O)[O-]		
			1.018	CCC(CN(C)C)C(=O)c1ccc(OCC(=O)O)c(Cl)c1Cl.Cl (stereo unspecified)	4	Solubility ratio [7]: 1.168
1.099	1.038	1.075	1.076	C/C(=C/c1ccc(OCC(=O)O)cc1)[N+](=O)[O-]	1	
1.308	1.081	1.2	1.129	C=C(CC)C(=O)c1ccc(OCCCCC(=O)O)c(Cl)c1Cl		
1.113	1.073	1.089	1.077	C=C(CC)C(=O)c1ccc(OCCN(CC)CC)c(Cl)c1Cl		
1.164		1.125	1.086	C=C(CC)C(=O)c1ccc(OCCCCCC(=O)O)c(Cl)c1Cl		Solubility ratio [9]: 1.063
			1.01	CC1(C2CCCC2)Cc2cc(OCC(=O)O)c(Cl)c(Cl)c2C1=O (stereo unspecified)		Diuretic activity (Canis familiaris [6]): 2; Solubility ratio [7]: 1.015

Solubility ratio [1]	Solubility ratio [2]	Solubility ratio [3]	Solubility ratio [4]	Structure (SMILES)	Diuretic activity (Canis familiaris [8])	other results
				CC(=O)C(=Cc1ccc(OCC(=O)O)c(Cl)c1Cl)C(C)=O	6	
	1.112			C=C(CC)C(=O)c1ccc(OCCC(=O)O)c(Cl)c1Cl		Solubility ratio [10]: 1.145; Solubility ratio [11]: 1.188; Solubility ratio [12]: 1.302
				CCC1=C(c2ccc(OCC(=O)O)c(Cl)c2Cl)OC(CC)(C(=O)c2ccc(OCC(=O)O)c(Cl)c2Cl)CC1 (stereo unspecified)	0	Solubility ratio [13]: 0.996; Solubility ratio [14]: 0.993
1.196	1.084	1.168	1.122	C=C(CC)C(=O)c1ccc(OCCCC(=O)O)c(Cl)c1Cl		
			0.961	CC1(C2CCCC2)Cc2cc(OCCCC(=O)O)c(Cl)c(Cl)c2C1=O (stereo unspecified)		Solubility ratio [7]: 1.006
1.131	1.051	1.096	1.086	CC/C(=C/c1ccc(OCC(=O)O)c(Cl)c1Cl)[N+](=O)[O-]		
1.078	1.017	1.062	1.033	C/C=C(\CC)C(=O)c1ccc(OCC(=O)O)c(Cl)c1Cl	5	
1.095	1.033	1.067	1.06	C=CC(=O)c1ccc(OCC(=O)O)c(Cl)c1Cl		
1.12	1.074	1.103	1.09	CCC1=Cc2cc(OCC(=O)O)c(Cl)c(Cl)c2C1=O	5	
			1.016	CCC(SC)C(=O)c1ccc(OCC(=O)O)c(Cl)c1Cl (stereo unspecified)		Solubility ratio [7]: 1.073
1.327	1.109	1.222	1.145	C=C(CC)C(=O)c1ccc(OCC(=O)NCC(=O)O)c(Cl)c1Cl	3	
				CCC(C)C(=O)c1ccc(OCC(=O)O)c(Cl)c1Cl (stereo unspecified)	2	Solubility ratio [15]: 1.061; Solubility ratio [7]: 1.088
				CCC(C(=O)c1ccc(OCC(=O)O)c(Cl)c1Cl)S(C)(=O)=O (stereo unspecified)		Solubility ratio [13]: 1.052; Solubility ratio [14]: 1.029
1.237	1.05	1.183	1.094	C=C(CC)C(=O)c1ccc(OC(C)(C)C(=O)O)c(Cl)c1Cl	0	
1.184	1.07	1.151	1.125	C=C(CC)C(=O)c1ccc(OCC(=O)O)c(Cl)c1Cl [ETHACRYNIC ACID]	6	
			0.989	CC1(c2ccccc2)Cc2cc(OCC(=O)O)c(Cl)c(Cl)c2C1=O (stereo unspecified) [INDACRINONE]		Diuretic activity (Canis familiaris [6]): 3; Solubility ratio [7]: 1
